Measured values as given in PubChem BioAssay AID602228 (Southern Research Specialized Biocontainment Screening …, 2012).
Inconclusive results are not listed. Calls of active or inactive are those of the source.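 The calls were made as follows: active = viability below 80% at one or more tested concentrations; inconclusive = replicate runs disagree on the 80% viability cutoff; inactive = viability above 80% at every tested concentration.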

How the values were obtained:
[1] = tested on: Vero E6 viability, CellTiter-Glo luminescence, 72 h; assay: Vero E6 cell cytotoxicity, dose response, cytotoxicity control for PfM1AAP inhibitor project, set 2 (AID 602228)
Summary of the method: (§1)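 Assay system: Vero E6 cell line / Medium: E-MEM plus 10% FBS / Doses: 10 concentrations, 2-fold dilution steps / Times: 72 h treatment at 37 °C / Measured by: CellTiter-Glo ATP luminescence / Read-out basis: % viability and CC50 from 4-parameter curve / Benchmarks: vehicle-treated cell wells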

[2] = as above; conditions: Vero E6 viability, CellTiter-Glo luminescence, 72 h; at 50 µM (top of the series)
Summary of the method: as §1

Which CC50 [1] does the source give for `O=C(NCc1ccc(Cl)cc1)C1CCN(S(=O)(=O)c2ccc(Br)s2)CC1` here?
The CC50 was 17.7 µM.

Which viability [2] does the source give for `O=C(NCc1ccc2c(c1)OCO2)C1CCN(S(=O)(=O)c2ccc(Br)s2)CC1` here?
The viability was 89.3% (inactive).

For `CC[C@H](C)[C@H](NS(=O)(=O)c1ccc(Br)s1)C(=O)NCc1ccc2c(c1)OCO2`, which viability [2] is on record?
The viability was 95.3% (inactive).

With `O=C(NCc1ccc(F)cc1)C1CCN(S(=O)(=O)c2ccc(Br)s2)CC1` as the molecule, how does the CC50 [1] read?
Its CC50 is 39.6 µM.

Which CC50 [1] does the source give for `O=C(NCc1ccccc1)C1CCN(S(=O)(=O)c2ccc(Br)s2)CC1` here?
Its CC50 is 47.4 µM.
